Experimental data reported in ChEMBL document CHEMBL4715795, “Urolinin: The First Linear Peptidic Urotensin-II Receptor Agonist” (J Med Chem, 2016).
Peptide text beside a SMILES is read from it.

Legend:
Urotensin-2 receptor [1] = biological target: T1, Urotensin-2 receptor (Homo sapiens, UniProt Q9UKP6); test: Agonist activity at human U-IIR expressed in HEK293-A cells by Fluo4-AM dye based intracellular calcium mobilization assay; format: functional, cell-based
T1 sequence (Q9UKP6 whole entry): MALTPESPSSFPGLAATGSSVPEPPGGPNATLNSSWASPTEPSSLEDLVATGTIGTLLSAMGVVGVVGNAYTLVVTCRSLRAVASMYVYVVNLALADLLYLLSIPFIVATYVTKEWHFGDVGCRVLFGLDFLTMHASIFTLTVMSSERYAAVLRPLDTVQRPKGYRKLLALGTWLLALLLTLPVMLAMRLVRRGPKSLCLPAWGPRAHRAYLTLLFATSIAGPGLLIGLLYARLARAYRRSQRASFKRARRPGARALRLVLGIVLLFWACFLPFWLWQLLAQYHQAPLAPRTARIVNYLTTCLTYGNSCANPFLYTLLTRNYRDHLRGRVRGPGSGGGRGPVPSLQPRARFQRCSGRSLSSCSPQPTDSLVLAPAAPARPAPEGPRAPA

[2] = Half life in 25% human serum by RP-HPLC analysis; format: ADME, cell-free
How it was run: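 Peptide at 50 μg/mL final in RPMI with 25% (v/v) human serum, pre-equilibrated at 37 °C. Samples taken at set times into 6% TCA, iced 15 min, spun at 18000g. Supernatant run on C18 RP-HPLC, 25–80% acetonitrile gradient over 15 min at 30 °C, absorbance at 214 and 280 nm.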

Urotensin-2 receptor [3] = biological target: T1, Urotensin-2 receptor; test: Displacement of [125I-Tyr9]-U-II from human U-IIR expressed in HEK293-A cells incubated for 30 mins by gamma counting based competition radioligand binding assay; format: cell-based
[4] = biological target: Somatostatin receptor type 1 (Homo sapiens, UniProt P30872); test: Displacement of [125I-Tyr11]-SS14 from human SSTR1 expressed in HEK293-A cells incubated for 30 mins by gamma counting based competition radioligand binding assay; format: cell-based
Sequence of Somatostatin receptor type 1 (P30872 whole entry): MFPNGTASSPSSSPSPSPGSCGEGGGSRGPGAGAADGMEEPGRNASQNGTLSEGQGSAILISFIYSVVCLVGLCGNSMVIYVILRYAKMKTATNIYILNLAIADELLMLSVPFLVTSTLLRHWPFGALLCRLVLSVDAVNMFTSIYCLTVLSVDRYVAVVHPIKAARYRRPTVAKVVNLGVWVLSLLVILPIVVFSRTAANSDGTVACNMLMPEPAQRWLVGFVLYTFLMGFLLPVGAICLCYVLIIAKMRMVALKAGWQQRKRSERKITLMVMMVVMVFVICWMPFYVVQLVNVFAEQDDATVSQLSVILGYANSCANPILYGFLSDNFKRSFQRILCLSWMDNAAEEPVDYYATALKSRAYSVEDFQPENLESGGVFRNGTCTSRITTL
How it was run: (§1)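 Competition binding on HEK293A cells overexpressing the given human SSTR subtype, seeded overnight. Binding buffer: 50 mM Tris-HCl pH 7.4, 5 mM MgCl2, 1 mM CaCl, 0.5% BSA, protease inhibitors. 100000 cpm [125I-Tyr11]-SS14 (chloramine-T iodinated, HPLC-purified) with varying competitor, 30 min at 37 °C. Cells washed four times in cold buffer, lysed in 1 N NaOH, gamma counted. Mean ± SD, three experiments in duplicate.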

[5] = biological target: Somatostatin receptor type 2 (Homo sapiens, UniProt P30874); test: Displacement of [125I-Tyr11]-SS14 from human SSTR2 expressed in HEK293-A cells incubated for 30 mins by gamma counting based competition radioligand binding assay; format: cell-based; how it was run: as §1
Sequence of Somatostatin receptor type 2 (P30874 whole entry): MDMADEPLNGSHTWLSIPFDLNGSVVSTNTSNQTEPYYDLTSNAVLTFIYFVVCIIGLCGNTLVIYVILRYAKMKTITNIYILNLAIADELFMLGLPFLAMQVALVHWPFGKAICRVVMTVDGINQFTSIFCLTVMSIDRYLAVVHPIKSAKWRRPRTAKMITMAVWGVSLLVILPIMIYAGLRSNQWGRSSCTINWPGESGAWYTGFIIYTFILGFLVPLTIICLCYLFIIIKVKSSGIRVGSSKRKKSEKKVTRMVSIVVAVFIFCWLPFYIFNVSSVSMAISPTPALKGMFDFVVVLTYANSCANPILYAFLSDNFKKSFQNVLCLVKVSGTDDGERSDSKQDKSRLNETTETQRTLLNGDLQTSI

[6] = biological target: Somatostatin receptor type 3 (Homo sapiens, UniProt P32745); test: Displacement of [125I-Tyr11]-SS14 from human SSTR3 expressed in HEK293-A cells incubated for 30 mins by gamma counting based competition radioligand binding assay; format: cell-based; how it was run: as §1
Sequence of Somatostatin receptor type 3 (P32745 whole entry): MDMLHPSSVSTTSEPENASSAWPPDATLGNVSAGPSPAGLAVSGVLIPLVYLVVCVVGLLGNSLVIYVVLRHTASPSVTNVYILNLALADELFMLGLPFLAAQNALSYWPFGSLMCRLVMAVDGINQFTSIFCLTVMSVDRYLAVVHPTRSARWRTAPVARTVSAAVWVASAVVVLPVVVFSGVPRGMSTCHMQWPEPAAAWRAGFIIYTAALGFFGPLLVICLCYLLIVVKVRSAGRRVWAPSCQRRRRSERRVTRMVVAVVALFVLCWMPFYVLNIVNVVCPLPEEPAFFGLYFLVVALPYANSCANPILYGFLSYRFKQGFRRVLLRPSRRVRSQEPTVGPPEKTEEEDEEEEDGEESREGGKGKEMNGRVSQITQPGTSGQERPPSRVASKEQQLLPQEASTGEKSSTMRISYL

[7] = biological target: Somatostatin receptor type 5 (Homo sapiens, UniProt P35346); test: Displacement of [125I-Tyr11]-SS14 from human SSTR5 expressed in HEK293-A cells incubated for 30 mins by gamma counting based competition radioligand binding assay; format: cell-based; how it was run: as §1
Sequence of Somatostatin receptor type 5 (P35346 whole entry): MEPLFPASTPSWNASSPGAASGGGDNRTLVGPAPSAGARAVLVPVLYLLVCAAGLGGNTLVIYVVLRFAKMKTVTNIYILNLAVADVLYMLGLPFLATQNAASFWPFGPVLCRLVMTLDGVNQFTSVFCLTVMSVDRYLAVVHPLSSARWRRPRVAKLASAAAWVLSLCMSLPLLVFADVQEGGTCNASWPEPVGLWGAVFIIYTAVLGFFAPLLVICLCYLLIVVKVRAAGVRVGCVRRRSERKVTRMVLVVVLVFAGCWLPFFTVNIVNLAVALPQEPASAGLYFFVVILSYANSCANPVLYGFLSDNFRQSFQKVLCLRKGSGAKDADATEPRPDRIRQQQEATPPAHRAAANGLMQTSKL

[8] = biological target: T2, Urotensin-2 receptor (Homo sapiens) (UniProt Q9UKP6); test: Agonist activity at human U-IIR expressed in HEK293-A cells at 500 nM by Fluo4-AM dye based intracellular calcium mobilization assay relative to control; format: functional, cell-based; conditions: filed as agonist
T2 sequence (whole entry): T1 sequence (Q9UKP6 whole entry)

[9] = biological target: T2, Urotensin-2 receptor (Homo sapiens); test: Agonist activity at human U-IIR expressed in HEK293-A cells at 500 nM by Fluo4-AM dye based intracellular calcium mobilization assay relative to control; conditions: filed as agonist, dose nM 500

EC50 (Urotensin-2 receptor [1]) [µM]	half-life [2] [h]	IC50 (Urotensin-2 receptor [3]) [µM]	IC50 [4] [µM]	IC50 [5] [µM]	IC50 [6] [µM]	IC50 [7] [µM]	%max [8] [%]	%max [9] [%]	SMILES
0.00475	22	0.6	6.72	37.5	6.07	28.4			CC[C@H](NC(=O)[C@H](Cc1ccc(O)c([N+](=O)[O-])c1)NC(=O)[C@H](CCCCN)NC(=O)[C@H](Cc1c[nH]c2ccccc12)NC(=O)[C@H](Cc1c[nH]c2ccccc12)NC(=O)[C@H](N)CC(N)=O)C(N)=O
							57	57	CC(=O)N[C@@H](Cc1ccccc1)C(=O)N[C@@H](Cc1c[nH]c2ccccc12)C(=O)N[C@@H](CCCCN)C(=O)N[C@@H](Cc1ccc(O)cc1)C(N)=O (Ac-FWKY-NH2)
